This note sets out measurements from ChEMBL document CHEMBL3286245, “Synthesis and antitumor activity of pyrido [2,3-d]pyrimidine and pyrido[2,3-d] [1,2,4]triazolo[4,3-a]pyrimidine derivatives that induce apoptosis through G1 cell-cycle arrest” (Eur J Med Chem, 2014).

The test system of test [1] is A549. Kind of test: Cytotoxicity against human A549 cells after 48 hrs by sulforhodamine B assay. The conditions noted are these: A549, 48 h. In kind it is functional, cell-based. The method in brief:
(§1)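 Exponentially growing cells harvested with 0.25% trypsin-EDTA, seeded at 1000–2000 cells/well in supplemented DMEM, left 24 h, then exposed 48 h to a concentration series; 5-fluorouracil as reference. Fixed with 10% TCA 1 h at 4 °C, stained 10 min with 0.4% SRB in 1% acetic acid, dye solubilized in Tris-HCl, OD read at 564 nm. IC50 from Boltzmann sigmoidal nonlinear fit; means of at least three experiments.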
A general note: The SRB assay estimates cell density from bound dye.

For test [2], the system named is PC-3. Kind of test: Cytotoxicity against human PC3 cells after 48 hrs by sulforhodamine B assay. As to conditions: PC-3, 48 h. In kind it is functional, cell-based. In outline: as §1
The next test concerns MCF7. Kind of test: Cytotoxicity against human MCF7 cells after 48 hrs by sulforhodamine B assay. The conditions noted are these: MCF7, 48 h. In kind it is functional, cell-based. The method in brief: as §1
In the next test the test system is HepG2. Kind of test: Cytotoxicity against human HepG2 cells after 48 hrs by sulforhodamine B assay. In kind it is functional, cell-based. The conditions noted are these: HepG2, 48 h. The method in brief:
as §1

Test [3] has as its system A549. In words: Ratio of 5-fluorouracil IC50 to compound IC50 for human A549 cells. In kind it is functional.
Test [4] has as its system PC-3. In words: Induction of apoptosis in human PC3 cells assessed as wrinkled cells at IC50 after 24 hrs by acridine orange/ethidium bromide staining-based fluorescence microscopic analysis. In kind it is functional, cell-based.
Test [5] has as its system PC-3. Kind of test: Induction of apoptosis in human PC3 cells assessed as condensed and fragmented chromatin at IC50 after 24 hrs by acridine orange/ethidium bromide staining-based fluorescence microscopic analysis. In kind it is functional, cell-based.
Test [6] has as its system PC-3. In words: Induction of apoptosis in human PC3 cells assessed as condensed and fragmented chromatin at IC50 after 48 hrs by acridine orange/ethidium bromide staining-based fluorescence microscopic analysis. In kind it is functional, cell-based.
Test [7] has as its system PC-3. In words: Induction of apoptosis in human PC3 cells assessed as increase in caspase-3 level at IC50 uM after 24 hrs by sandwich enzyme immunoassay relative to control. In kind it is functional.
The subject of test [8] is PC-3. Kind of test: Induction of apoptosis in human PC3 cells assessed as increase in caspase-3 level at IC50 uM after 48 hrs by sandwich enzyme immunoassay relative to control. In kind it is functional.
The subject of test [9] is PC-3. In words: Cell cycle arrest in human PC3 cells assessed as accumulation at G0/G1 phase at IC50 after 24 hrs by propidium iodide staining-based flow cytometric analysis. In kind it is functional.
Test [10] has as its system PC-3. Kind of test: Cell cycle arrest in human PC3 cells assessed as reduction in accumulation at S phase at IC50 after 24 hrs by propidium iodide staining-based flow cytometric analysis. In kind it is functional. A general note: Flow cytometry measures light scatter and fluorescence of single cells or particles in a stream.
In test [11] the test system is PC-3. Kind of test: Cell cycle arrest in human PC3 cells assessed as reduction in accumulation at G2/M phase at IC50 after 24 hrs by propidium iodide staining-based flow cytometric analysis. In kind it is functional.
Test [12] has as its system PC-3. In words: Cell cycle arrest in human PC3 cells assessed as increase in accumulation at pre-G phase at IC50 after 48 hrs by propidium iodide staining-based flow cytometric analysis. In kind it is functional.
The target in test [13] is Cyclin-dependent kinase 4/cyclin D1 (Homo sapiens) (UniProt P11802+P24385). Kind of test: Inhibition of CDK4/cyclin D1 (unknown origin) at 10 uM after 20 to 30 mins by scintillation counting analysis relative to control. In kind it is protein-complex assay.
The target of test [14] is T1, CDK6/cyclin D1 (Homo sapiens) (UniProt P24385+Q00534). Kind of test: Inhibition of CDK6/cyclin D1 (unknown origin) at 1 uM after 20 to 30 mins by scintillation counting analysis relative to control. In kind it is protein-complex assay.
For test [15], the target named is T1, CDK6/cyclin D1 (Homo sapiens). In words: Inhibition of CDK6/cyclin D1 (unknown origin) at 10 uM after 20 to 30 mins by scintillation counting analysis relative to control. In kind it is protein-complex assay.
The subject of test [16] is PC-3. In words: Upregulation of p21 protein level in human PC3 cells at IC50 after 48 hrs by immunocytochemical analysis. In kind it is functional, cell-based.
The subject of test [17] is PC-3. Kind of test: Upregulation of p21 protein level in human PC3 cells at IC50 after 48 hrs by Western blotting analysis relative to control. In kind it is functional. On the technique in general: A western blot detects proteins with antibodies after separation by electrophoresis.

Calls of active or inactive are those of the source. The rule behind the calls is not given here.

The term IC50 denotes the point on the concentration scale where inhibition reaches its midpoint. `CC(=O)c1nn(-c2ccccc2)c2nc3nc(-c4cccs4)cc(-c4ccccc4)c3c(=O)n12`: the 50% inhibitory concentration (IC50) in the test with A549 [1] came to 58.3 µM; in the test on PC-3 [2] it was 32.3 µM.

`CC(=O)c1nn(-c2ccc(Cl)cc2)c2nc3nc(-c4cccs4)cc(-c4ccccc4)c3c(=O)n12`: the results for the half-maximal inhibitory concentration (IC50) in the test with A549 [1] and in the test on PC-3 [2] were 30.6 µM and 22.9 µM, respectively.

As a reminder, the inhibition is the change of the read-out against control, counted positive when it falls. A high value points to a strong effect. On to `CC(=O)c1nn(-c2ccc(S(N)(=O)=O)cc2)c2nc3nc(-c4cccs4)cc(-c4ccccc4)c3c(=O)n12`, for which the IC50 stood at 38 µM with MCF7, 56.6 µM in the test with HepG2, 0.41 µM in the test on A549 [1] and 0.36 µM with PC-3 [2]. Also, in the test on A549 [3], the “Ratio IC50” value is 10. For the same compound, the outcome with PC-3 [4], in the test on PC-3 [5], in the test on PC-3 [6], in the test with PC-3 [9], in the test on PC-3 [10] and with PC-3 [11] was Active. Besides, the outcome with PC-3 [12] and in the test on PC-3 [16] was Active. Further, the “fold change (FC)” value with PC-3 [7] amounted to 1.5; in the test on PC-3 [8], 2; in the test on PC-3 [17], 1.7. Also, the figures for the inhibition in [13], in test [14] and in [15] were 5%, 2% and 1%, respectively.

With `CCOC(=O)c1nn(-c2ccc(Cl)cc2)c2nc3nc(-c4cccs4)cc(-c4ccccc4)c3c(=O)n12`, the concentration for half-maximal inhibition (IC50) came out at 72.6 µM in the test on A549 [1] and 37.4 µM in the test on PC-3 [2].

Consider `COc1ccc(-n2nc(C(C)=O)n3c(=O)c4c(-c5ccccc5)cc(-c5cccs5)nc4nc23)cc1`, for which the IC50 in the test on A549 [1] stood at 24.6 µM; in the test with PC-3 [2] it was 19.5 µM.

Regarding `Nc1n[nH]c2nc3nc(-c4cccs4)cc(-c4ccccc4)c3c(=O)n12`, the IC50 in the test on A549 [1] was determined as 43.7 µM; with PC-3 [2], 12.3 µM.

`O=c1[nH]c(N/N=C/c2ccc(F)cc2)nc2nc(-c3cccs3)cc(-c3ccccc3)c12`: the figures for the IC50 in the test on A549 [1] and with PC-3 [2] were 3.36 µM and 1.54 µM, respectively.

`O=c1c2c(-c3ccccc3)cc(-c3cccs3)nc2nc2[nH][nH]c(=S)n12`: the IC50 was found to be 54.1 µM in the test on A549 [1] and 32.4 µM with PC-3 [2].

As to `O=c1[nH]c(N/N=C/c2ccc(Cl)cc2)nc2nc(-c3cccs3)cc(-c3ccccc3)c12`, the IC50 in the test on A549 [1] stood at 40.8 µM; in the test with PC-3 [2], 23.8 µM.

`CCOC(=O)c1nn(-c2ccc(C)cc2)c2nc3nc(-c4cccs4)cc(-c4ccccc4)c3c(=O)n12`: the figures for the concentration for half-maximal inhibition (IC50) with A549 [1] and in the test on PC-3 [2] were 37.8 µM and 33.3 µM, respectively.

Consider `CCOC(=O)c1nn(-c2ccccc2)c2nc3nc(-c4cccs4)cc(-c4ccccc4)c3c(=O)n12`, for which the results for the IC50 in the test with A549 [1] and in the test with PC-3 [2] were 26.6 µM and 33.6 µM, respectively.

On to `O=c1[nH][nH]c2nc3nc(-c4cccs4)cc(-c4ccccc4)c3c(=O)n12`, for which the half-inhibitory concentration (IC50) in the test on A549 [1] came to 14.7 µM; in the test with PC-3 [2] it was 12.7 µM.

For `O=c1[nH]cc(F)c(=O)[nH]1` [FLUOROURACIL], the IC50 with A549 [1] amounted to 4.21 µM; in the test with PC-3 [2], 12 µM.

Take `Cc1ccc(/C=N/Nc2nc3nc(-c4cccs4)cc(-c4ccccc4)c3c(=O)[nH]2)cc1`: the results for the IC50 in the test on A549 [1] and in the test with PC-3 [2] were 56.6 µM and 0.63 µM, respectively.

Take `CC(=O)c1nn(-c2ccc(C)cc2)c2nc3nc(-c4cccs4)cc(-c4ccccc4)c3c(=O)n12`: the 50% inhibitory concentration (IC50) in the test on A549 [1] worked out at 19.3 µM; in the test with PC-3 [2], 16.9 µM.

Turning to `CCOC(=O)c1nn(-c2ccc(S(N)(=O)=O)cc2)c2nc3nc(-c4cccs4)cc(-c4ccccc4)c3c(=O)n12`, the IC50 with A549 [1] was determined as 16.4 µM; with PC-3 [2], 7.15 µM.

Regarding `O=c1c2c(-c3ccccc3)cc(-c3cccs3)nc2nc2[nH]ncn12`, the results for the 50% inhibitory concentration (IC50) with A549 [1] and with PC-3 [2] were 21.7 µM and 11.7 µM, respectively.

As for `COc1ccc(/C=N/Nc2nc3nc(-c4cccs4)cc(-c4ccccc4)c3c(=O)[nH]2)cc1`, the figures for the IC50 in the test with A549 [1] and with PC-3 [2] were 18.7 µM and 18.2 µM, respectively.

For `CC(=O)c1nn(-c2ccc(F)cc2)c2nc3nc(-c4cccs4)cc(-c4ccccc4)c3c(=O)n12`, the values for the IC50 with A549 [1] and in the test on PC-3 [2] were 39.1 µM and 35.9 µM, respectively.

Turning to `O=c1[nH]c(N/N=C/c2ccccc2)nc2nc(-c3cccs3)cc(-c3ccccc3)c12`, the figures for the half-inhibitory concentration (IC50) with A549 [1] and in the test on PC-3 [2] were 32.1 µM and 26.8 µM, respectively.

For `Cc1n[nH]c2nc3nc(-c4cccs4)cc(-c4ccccc4)c3c(=O)n12`, the IC50 in the test on A549 [1] stood at 55.5 µM; in the test on PC-3 [2] it was 83.9 µM.
